How the values were obtained:
[1] = molecular target: T1, 3-phosphoinositide-dependent protein kinase 1 (Homo sapiens) (UniProt O15530); experiment: Inhibition of PDPK1 at 1 uM
T1 sequence (whole entry): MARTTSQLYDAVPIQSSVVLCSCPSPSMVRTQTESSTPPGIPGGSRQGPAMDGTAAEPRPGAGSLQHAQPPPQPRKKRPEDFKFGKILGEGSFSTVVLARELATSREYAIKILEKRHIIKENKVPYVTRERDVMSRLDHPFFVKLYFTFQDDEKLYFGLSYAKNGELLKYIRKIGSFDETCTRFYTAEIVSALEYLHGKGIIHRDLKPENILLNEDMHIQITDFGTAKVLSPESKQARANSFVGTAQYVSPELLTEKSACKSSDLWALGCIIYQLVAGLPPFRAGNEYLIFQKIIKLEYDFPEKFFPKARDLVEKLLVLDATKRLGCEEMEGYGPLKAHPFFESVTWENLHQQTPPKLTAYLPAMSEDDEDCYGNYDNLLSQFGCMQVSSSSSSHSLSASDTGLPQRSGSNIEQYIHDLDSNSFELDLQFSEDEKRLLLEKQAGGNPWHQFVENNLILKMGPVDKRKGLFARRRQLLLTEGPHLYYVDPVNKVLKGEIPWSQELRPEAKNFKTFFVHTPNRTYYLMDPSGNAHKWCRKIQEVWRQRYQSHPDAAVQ

[2] = molecular target: T2, Ephrin type-B receptor 6 (Homo sapiens) (UniProt O15197); experiment: Inhibition of EPHB6 at 1 uM
T2 sequence (whole entry): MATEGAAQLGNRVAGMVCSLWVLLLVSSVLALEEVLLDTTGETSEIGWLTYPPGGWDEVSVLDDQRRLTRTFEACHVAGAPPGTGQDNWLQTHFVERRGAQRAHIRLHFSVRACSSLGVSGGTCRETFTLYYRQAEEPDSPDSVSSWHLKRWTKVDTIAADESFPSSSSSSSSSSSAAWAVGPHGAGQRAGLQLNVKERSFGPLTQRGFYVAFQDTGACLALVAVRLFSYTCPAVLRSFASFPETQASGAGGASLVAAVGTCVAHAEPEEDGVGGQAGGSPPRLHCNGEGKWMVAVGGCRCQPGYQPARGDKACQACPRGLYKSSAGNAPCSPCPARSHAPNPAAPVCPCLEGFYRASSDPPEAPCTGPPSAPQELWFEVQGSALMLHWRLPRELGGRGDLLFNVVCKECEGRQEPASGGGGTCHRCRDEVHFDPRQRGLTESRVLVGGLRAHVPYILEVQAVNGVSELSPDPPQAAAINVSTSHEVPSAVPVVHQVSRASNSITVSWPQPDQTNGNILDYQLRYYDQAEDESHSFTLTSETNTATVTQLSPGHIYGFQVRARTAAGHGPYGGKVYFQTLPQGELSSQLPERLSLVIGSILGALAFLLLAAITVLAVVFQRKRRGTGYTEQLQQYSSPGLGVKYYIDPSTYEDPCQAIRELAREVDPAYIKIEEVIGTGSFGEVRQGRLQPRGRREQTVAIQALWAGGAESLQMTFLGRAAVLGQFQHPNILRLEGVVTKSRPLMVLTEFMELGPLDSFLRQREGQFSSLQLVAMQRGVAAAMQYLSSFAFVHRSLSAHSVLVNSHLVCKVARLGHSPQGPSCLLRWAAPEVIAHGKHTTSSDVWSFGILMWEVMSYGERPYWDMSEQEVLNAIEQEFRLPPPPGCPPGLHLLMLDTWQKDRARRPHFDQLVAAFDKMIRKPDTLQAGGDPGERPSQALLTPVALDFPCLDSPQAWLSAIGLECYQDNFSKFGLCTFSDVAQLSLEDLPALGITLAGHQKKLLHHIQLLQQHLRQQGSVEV

[3] = molecular target: Insulin receptor-related protein (Homo sapiens) (UniProt P14616); experiment: Inhibition of INSRR at 1 uM
Chain of Insulin receptor-related protein (Homo sapiens) (P14616 27-742 limits assumed): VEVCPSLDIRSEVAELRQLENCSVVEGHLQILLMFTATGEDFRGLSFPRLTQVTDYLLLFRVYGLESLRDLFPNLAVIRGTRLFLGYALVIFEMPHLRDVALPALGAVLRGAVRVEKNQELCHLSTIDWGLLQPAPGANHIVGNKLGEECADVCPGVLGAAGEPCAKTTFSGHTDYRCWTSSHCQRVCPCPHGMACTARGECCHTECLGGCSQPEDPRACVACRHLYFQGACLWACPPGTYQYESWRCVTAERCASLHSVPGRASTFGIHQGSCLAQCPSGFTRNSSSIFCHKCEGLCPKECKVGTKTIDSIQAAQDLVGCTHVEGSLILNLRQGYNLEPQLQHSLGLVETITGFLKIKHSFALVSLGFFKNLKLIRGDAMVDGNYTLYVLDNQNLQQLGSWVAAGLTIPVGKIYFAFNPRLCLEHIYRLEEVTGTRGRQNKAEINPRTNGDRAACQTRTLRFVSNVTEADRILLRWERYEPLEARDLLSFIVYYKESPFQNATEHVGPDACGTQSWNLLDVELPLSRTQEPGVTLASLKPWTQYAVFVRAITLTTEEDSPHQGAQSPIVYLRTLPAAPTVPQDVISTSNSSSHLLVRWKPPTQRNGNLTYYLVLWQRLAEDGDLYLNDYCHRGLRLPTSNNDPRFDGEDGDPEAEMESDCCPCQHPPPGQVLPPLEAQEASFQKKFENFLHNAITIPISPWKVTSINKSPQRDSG
Chain of Insulin receptor-related protein (Homo sapiens) (P14616 747-1297 limits assumed): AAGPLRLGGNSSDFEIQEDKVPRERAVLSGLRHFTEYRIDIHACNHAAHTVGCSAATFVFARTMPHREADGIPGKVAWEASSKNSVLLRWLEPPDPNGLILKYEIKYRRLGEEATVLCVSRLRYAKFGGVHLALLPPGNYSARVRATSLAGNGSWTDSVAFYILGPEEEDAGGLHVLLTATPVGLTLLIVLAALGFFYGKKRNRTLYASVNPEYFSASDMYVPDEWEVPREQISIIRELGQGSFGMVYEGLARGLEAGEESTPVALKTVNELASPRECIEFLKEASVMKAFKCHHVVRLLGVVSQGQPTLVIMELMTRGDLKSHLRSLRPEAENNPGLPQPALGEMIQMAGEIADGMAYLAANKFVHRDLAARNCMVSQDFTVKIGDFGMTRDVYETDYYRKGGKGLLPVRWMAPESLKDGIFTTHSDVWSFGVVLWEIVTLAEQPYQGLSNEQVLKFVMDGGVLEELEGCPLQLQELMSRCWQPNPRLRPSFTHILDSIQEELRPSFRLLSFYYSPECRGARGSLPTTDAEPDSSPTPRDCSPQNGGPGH
How it was run: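 Single-concentration screen on the Ambit KINOMEscan platform, run against a panel of 250–400 kinases. Per-kinase inhibition was also summarized as S(90), the fraction of kinases inhibited by more than 90%.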

[4] = molecular target: Cyclin-dependent kinase 16 (Homo sapiens) (UniProt Q00536); experiment: Inhibition of PCTK1 at 1 uM
Chain of Cyclin-dependent kinase 16 (Homo sapiens) (Q00536 whole entry): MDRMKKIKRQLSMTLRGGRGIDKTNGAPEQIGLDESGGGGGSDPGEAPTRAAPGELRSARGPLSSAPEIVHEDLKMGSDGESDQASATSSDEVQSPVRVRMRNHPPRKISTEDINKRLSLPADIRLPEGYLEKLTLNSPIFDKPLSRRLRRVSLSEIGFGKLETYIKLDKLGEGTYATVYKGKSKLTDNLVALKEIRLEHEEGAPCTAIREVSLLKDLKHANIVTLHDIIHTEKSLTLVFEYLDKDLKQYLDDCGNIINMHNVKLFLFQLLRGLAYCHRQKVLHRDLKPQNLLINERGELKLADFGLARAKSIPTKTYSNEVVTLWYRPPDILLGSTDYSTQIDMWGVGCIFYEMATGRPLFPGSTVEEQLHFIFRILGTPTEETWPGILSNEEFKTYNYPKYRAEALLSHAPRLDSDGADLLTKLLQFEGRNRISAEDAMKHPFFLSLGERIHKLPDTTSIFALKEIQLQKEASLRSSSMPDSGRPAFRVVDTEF

[5] = molecular target: Mitogen-activated protein kinase 1 (Homo sapiens) (UniProt P28482); experiment: Inhibition of ERK2 at 1 uM
Chain of Mitogen-activated protein kinase 1 (Homo sapiens) (P28482 whole entry): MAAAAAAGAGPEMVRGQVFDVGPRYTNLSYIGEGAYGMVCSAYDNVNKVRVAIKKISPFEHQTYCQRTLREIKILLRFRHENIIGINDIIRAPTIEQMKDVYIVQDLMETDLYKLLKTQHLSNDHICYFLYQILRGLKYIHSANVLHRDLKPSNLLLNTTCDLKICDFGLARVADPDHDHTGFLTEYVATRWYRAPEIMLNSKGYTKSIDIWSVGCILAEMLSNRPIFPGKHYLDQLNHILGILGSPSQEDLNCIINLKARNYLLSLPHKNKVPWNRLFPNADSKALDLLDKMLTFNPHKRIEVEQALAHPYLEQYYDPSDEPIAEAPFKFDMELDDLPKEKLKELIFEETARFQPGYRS
How it was run: (§1)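 Single-concentration screen using Ambit Bioscience KINOMEscan technology across a panel of 250–400 kinases. Per-kinase inhibition from this screen was summarized as S(90), the fraction of kinases inhibited by more than 90%.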

[6] = molecular target: Serine/threonine-protein kinase PAK 3 (Homo sapiens) (UniProt O75914); experiment: Inhibition of PAK3 at 1 uM
Chain of Serine/threonine-protein kinase PAK 3 (Homo sapiens) (O75914 whole entry, looked up): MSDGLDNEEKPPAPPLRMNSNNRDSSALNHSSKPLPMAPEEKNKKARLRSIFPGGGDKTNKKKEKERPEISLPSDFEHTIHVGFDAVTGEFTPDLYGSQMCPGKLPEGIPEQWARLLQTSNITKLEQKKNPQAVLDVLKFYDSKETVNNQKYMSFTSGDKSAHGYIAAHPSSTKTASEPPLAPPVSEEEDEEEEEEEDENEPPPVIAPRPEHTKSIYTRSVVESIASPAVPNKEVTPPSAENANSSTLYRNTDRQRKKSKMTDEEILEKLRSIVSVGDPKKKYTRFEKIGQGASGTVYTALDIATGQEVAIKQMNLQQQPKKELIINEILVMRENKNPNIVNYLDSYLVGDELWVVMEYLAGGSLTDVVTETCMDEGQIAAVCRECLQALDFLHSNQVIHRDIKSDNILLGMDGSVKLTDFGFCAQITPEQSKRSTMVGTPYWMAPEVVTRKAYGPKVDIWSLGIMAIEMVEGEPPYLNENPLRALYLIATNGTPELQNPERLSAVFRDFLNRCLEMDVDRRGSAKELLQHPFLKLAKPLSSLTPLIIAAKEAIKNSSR

[7] = molecular target: Epidermal growth factor receptor (Homo sapiens) (UniProt P04626+P00533+Q15303+P21860); experiment: Inhibition of EGFR E746-A750del mutant at 1 uM; assay type: protein assay; how it was run: as §1
[8] = molecular target: Activin receptor type-2A (Homo sapiens) (UniProt P27037); experiment: Inhibition of ACVR2A at 1 uM
Chain of Activin receptor type-2A (Homo sapiens) (P27037 whole entry): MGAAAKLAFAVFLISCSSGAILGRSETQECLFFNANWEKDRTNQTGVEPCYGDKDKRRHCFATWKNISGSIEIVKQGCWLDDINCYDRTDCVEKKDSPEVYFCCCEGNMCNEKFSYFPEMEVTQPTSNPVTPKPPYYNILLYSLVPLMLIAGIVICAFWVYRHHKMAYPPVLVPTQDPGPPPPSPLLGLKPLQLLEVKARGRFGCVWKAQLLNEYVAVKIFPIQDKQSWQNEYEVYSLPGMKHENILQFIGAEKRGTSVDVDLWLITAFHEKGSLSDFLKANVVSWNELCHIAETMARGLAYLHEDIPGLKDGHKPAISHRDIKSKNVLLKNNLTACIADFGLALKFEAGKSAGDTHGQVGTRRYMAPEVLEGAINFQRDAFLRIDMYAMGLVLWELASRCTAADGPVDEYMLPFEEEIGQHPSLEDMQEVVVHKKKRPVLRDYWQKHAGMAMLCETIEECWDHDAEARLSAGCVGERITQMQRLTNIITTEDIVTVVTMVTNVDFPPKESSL
How it was run: (§2)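 Ambit KINOMEscan screen at a single concentration across a 250–400 kinase panel, recorded as percent inhibition. Selectivity was expressed as S(90), the fraction of kinases inhibited >90%.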

[9] = molecular target: Dual specificity protein kinase CLK2 (Homo sapiens) (UniProt P49760); experiment: Inhibition of CLK2 at 1 uM; how it was run: as §2
Chain of Dual specificity protein kinase CLK2 (Homo sapiens) (P49760 whole entry, looked up): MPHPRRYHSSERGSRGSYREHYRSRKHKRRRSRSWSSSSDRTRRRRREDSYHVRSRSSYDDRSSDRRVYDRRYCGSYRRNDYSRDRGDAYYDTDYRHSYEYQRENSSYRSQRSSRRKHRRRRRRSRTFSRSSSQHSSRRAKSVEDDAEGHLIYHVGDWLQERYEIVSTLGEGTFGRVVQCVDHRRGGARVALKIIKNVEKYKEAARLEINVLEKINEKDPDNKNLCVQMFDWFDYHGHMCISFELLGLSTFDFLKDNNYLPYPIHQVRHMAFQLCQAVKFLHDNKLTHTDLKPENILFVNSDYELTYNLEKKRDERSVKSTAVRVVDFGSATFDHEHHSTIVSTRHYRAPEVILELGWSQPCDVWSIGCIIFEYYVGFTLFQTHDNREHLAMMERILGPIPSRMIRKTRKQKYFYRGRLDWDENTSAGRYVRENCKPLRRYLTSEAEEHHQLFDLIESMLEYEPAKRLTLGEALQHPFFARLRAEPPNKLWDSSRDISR

[10] = molecular target: Serine/threonine-protein kinase Nek7 (Homo sapiens) (UniProt Q8TDX7); experiment: Inhibition of NEK7 at 1 uM
Chain of Serine/threonine-protein kinase Nek7 (Homo sapiens) (Q8TDX7 whole entry, looked up): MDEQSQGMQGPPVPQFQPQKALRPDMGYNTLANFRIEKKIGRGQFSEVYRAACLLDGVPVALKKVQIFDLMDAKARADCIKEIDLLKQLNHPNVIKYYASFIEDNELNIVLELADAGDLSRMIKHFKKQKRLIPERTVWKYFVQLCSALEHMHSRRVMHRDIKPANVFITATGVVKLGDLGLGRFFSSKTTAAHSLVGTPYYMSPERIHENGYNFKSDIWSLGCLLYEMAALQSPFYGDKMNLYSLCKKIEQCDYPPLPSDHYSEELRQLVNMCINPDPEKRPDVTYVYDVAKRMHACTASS

[11] = molecular target: T3, TGF-beta receptor type-1 (Homo sapiens) (UniProt P36897); experiment: Inhibition of TGFBR1 at 1 uM
T3 sequence (whole entry): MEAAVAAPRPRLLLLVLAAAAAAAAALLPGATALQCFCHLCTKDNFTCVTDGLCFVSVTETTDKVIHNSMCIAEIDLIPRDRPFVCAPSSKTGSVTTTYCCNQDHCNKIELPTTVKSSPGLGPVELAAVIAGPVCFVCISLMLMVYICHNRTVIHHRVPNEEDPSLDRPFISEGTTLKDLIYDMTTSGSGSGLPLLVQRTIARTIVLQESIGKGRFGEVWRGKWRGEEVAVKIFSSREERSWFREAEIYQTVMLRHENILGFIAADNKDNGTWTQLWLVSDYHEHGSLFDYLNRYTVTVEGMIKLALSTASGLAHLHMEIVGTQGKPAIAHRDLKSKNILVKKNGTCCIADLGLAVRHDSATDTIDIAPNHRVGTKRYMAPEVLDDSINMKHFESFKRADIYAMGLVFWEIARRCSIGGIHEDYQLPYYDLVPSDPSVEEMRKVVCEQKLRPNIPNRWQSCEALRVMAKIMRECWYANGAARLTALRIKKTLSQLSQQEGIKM

Row | SMILES | inhibition [1] [%] | inhibition [2] [%] | inhibition [3] [%] | inhibition [4] [%] | inhibition [5] [%] | inhibition [6] [%] | inhibition [7] [%] | inhibition [8] [%] | inhibition [9] [%] | inhibition [10] [%] | inhibition [11] [%]
1 | CN1CCN(c2ccc(-c3cnc4c(c3)N(Cc3cc(Cl)ccc3C(F)(F)F)CCN4)cn2)CC1 | < 50 | 89 | < 50 | < 50 | < 50 | < 50 | < 50 | < 50 | < 50 | < 50 | < 50
2 | FC(F)(F)c1ccc(Cl)cc1CN1CCNc2ncc(-c3ccnc(N4CCNCC4)c3)cc21 | < 50 | 97 | < 50 | < 50 | < 50 | < 50 | < 50 | < 50 | < 50 | < 50 | < 50
3 | CC(=O)N1CCN(c2cc(-c3cnc4c(c3)N(Cc3cc(Cl)ccc3C(F)(F)F)CCN4)ccn2)CC1 | < 50 | 92 | < 50 | < 50 | < 50 | < 50 | < 50 | < 50 | < 50 | < 50 | < 50
4 | CN1CCN(c2ccc(-c3cnc4c(c3)N(Cc3cc(F)ccc3F)CCN4)cn2)CC1 | < 50 | 68 | < 50 | < 50 | < 50 | < 50 | < 50 | < 50 | < 50 | < 50 | < 50
5 | CN1CCN(c2ccc(-c3cnc4c(c3)N(Cc3c(F)ccc(F)c3Cl)CCN4)cn2)CC1 | < 50 | 95 | < 50 | < 50 | < 50 | < 50 | < 50 | < 50 | < 50 | < 50 | < 50
6 | CN1CCN(c2ccc(-c3cnc4c(c3)N(Cc3cc(Cl)ccc3Cl)CCN4)cn2)CC1 | < 50 | 76 | < 50 | < 50 | < 50 | < 50 | < 50 | < 50 | < 50 | < 50 | < 50

Continued, values first:

Row | inhibition [1] [%] | inhibition [2] [%] | inhibition [3] [%] | inhibition [4] [%] | inhibition [5] [%] | inhibition [6] [%] | inhibition [7] [%] | inhibition [8] [%] | inhibition [9] [%] | inhibition [10] [%] | inhibition [11] [%] | SMILES
7 | < 50 |  | < 50 | < 50 | < 50 | < 50 | < 50 | < 50 | < 50 |  | < 50 | O=C(O)c1ccc(-c2cnc3c(c2)N(Cc2cc(Cl)ccc2C(F)(F)F)CCN3)cc1
8 | < 50 |  | < 50 | < 50 | < 50 | < 50 | < 50 | < 50 | < 50 |  | < 50 | O=C(c1ccc(-c2cnc3c(c2)N(Cc2cc(Cl)ccc2C(F)(F)F)CCN3)cc1)N1CCC(N2CCCC2)CC1
9 | < 50 |  | < 50 | < 50 | < 50 | < 50 | < 50 | < 50 | < 50 |  | < 50 | COC1CCN(C(=O)c2ccc(-c3cnc4c(c3)N(Cc3cc(Cl)ccc3C(F)(F)F)CCN4)cc2)CC1
10 | < 50 |  | < 50 | < 50 | < 50 | < 50 | < 50 | < 50 | < 50 |  | < 50 | O=C(c1ccc(-c2cnc3c(c2)N(Cc2cc(Cl)ccc2C(F)(F)F)CCN3)cc1)N1CCCCC1

From ChEMBL document CHEMBL1165965, “Synthesis and structure-activity relationships of 1,2,3,4-tetrahydropyrido[2,3-b]pyrazines as potent and selective inhibitors of the anaplastic lymphoma kinase” (Bioorg Med Chem, 2010)
